# Experimental data taken from ChEMBL document CHEMBL1123457, “Effect of methoxy substitution on the adrenergic activity of three structurally related alpha 2-adrenoreceptor antagonists” (J Med Chem, 1986).
# Key:
# [1] = target: T1, Alpha-2 adrenergic receptor (Mus musculus) (UniProt P30545+Q01338+Q01337); experiment: Agonist potency towards alpha-2 adrenergic receptor in the mouse isolated electrically stimulated vas deferens with reference to clonidine (prejunctional); format: functional, tissue-based
# How it was run: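 Mouse vas deferens from adult male MFI mice (>30 g), 0.5 g initial tension, in magnesium-free Krebs at 30 °C, gassed 95% O2/5% CO2. Field stimulation at 0.1 Hz with 3-ms pulses; voltage of 100-140 V set to give about 100 mg twitch, recorded isometrically. Repeated cumulative concentration-response curves to clonidine were run until ID50 values were consistent.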
# [2] = test system: Adrenergic receptor alpha-1 (Mus musculus); experiment: Agonist potency towards alpha-1 adrenergic receptor in the mouse isolated electrically stimulated vas deferens with reference to phenylephrine (postjunctional)
# [3] = target: T2, Adrenergic receptor alpha-1 (Rattus norvegicus) (UniProt P15823+P23944+P43140); experiment: Antagonist potency towards alpha-1 adrenergic receptor in the rat isolated anococcygeus with reference to pA2 idazoxan (postjunctional)
# [4] = target: T1, Alpha-2 adrenergic receptor (Mus musculus); experiment: Antagonist potency towards alpha-2 adrenergic receptor in the mouse isolated electrically stimulated vas deferens with reference to idazoxan (prejunctional); format: functional, tissue-based
# How it was run: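 Mouse vas deferens (adult male MFI mice, >30 g) under 0.5 g tension in magnesium-free Krebs, 30 °C, 95% O2/5% CO2. Field stimulation at 0.1 Hz, 3-ms pulses, 100-140 V giving about 100 mg twitch, isometric recording. Twitches were inhibited by 110 nM clonidine in the Krebs.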
# [5] = target: T2, Adrenergic receptor alpha-1 (Rattus norvegicus); experiment: Agonist potency towards alpha-1 adrenergic receptor in the rat isolated electrically stimulated vas deferens with reference to phenylephrine (postjunctional); format: functional, tissue-based
# How it was run: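 Vas deferens in Krebs solution (NaCl 118 mM, KCl 4.7 mM, CaCl2 2.5 mM, KH2PO4 1.2 mM, MgSO4 0.6 mM, NaHCO3 25 mM, dextrose 11.1 mM), gassed with 95% O2/5% CO2, at 30 °C. Intramural nerves stimulated with 3-ms rectangular pulses, 40 V, 0.1 Hz. Contractions recorded isometrically.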
# [6] = target: T3, Adrenergic receptor alpha-2 (Rattus norvegicus, UniProt P22086+P19328+P22909); experiment: Antagonist potency towards alpha-2 adrenergic receptor in the rat electrically stimulated vas deferens with reference to P-aminoclonidine; format: functional, tissue-based
# T3 sequence (P22086 whole entry): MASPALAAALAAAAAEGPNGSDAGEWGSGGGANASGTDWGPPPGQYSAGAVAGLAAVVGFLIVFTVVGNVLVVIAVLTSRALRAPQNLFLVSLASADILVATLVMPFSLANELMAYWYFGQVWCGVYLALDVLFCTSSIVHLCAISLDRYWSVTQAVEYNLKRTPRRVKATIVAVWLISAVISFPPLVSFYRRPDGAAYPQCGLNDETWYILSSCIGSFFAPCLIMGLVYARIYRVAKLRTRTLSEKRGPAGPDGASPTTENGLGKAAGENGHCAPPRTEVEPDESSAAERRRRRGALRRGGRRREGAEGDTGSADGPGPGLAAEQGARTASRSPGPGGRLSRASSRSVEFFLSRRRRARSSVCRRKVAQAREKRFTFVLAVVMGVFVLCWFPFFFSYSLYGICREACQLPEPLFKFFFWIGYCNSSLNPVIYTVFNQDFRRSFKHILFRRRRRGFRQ
# T3 sequence (P19328 whole entry): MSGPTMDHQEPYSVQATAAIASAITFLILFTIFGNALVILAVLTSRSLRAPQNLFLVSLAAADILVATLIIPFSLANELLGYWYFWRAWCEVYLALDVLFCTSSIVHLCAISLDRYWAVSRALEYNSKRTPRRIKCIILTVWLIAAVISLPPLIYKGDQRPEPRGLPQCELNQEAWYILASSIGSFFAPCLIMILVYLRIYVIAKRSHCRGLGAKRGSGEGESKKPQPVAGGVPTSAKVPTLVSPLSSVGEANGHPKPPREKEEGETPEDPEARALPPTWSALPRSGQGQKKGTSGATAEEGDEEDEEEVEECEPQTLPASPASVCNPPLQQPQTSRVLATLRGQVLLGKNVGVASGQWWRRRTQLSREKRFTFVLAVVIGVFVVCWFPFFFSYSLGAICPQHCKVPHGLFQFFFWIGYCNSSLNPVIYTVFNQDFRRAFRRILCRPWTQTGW
# T3 sequence (P22909 whole entry): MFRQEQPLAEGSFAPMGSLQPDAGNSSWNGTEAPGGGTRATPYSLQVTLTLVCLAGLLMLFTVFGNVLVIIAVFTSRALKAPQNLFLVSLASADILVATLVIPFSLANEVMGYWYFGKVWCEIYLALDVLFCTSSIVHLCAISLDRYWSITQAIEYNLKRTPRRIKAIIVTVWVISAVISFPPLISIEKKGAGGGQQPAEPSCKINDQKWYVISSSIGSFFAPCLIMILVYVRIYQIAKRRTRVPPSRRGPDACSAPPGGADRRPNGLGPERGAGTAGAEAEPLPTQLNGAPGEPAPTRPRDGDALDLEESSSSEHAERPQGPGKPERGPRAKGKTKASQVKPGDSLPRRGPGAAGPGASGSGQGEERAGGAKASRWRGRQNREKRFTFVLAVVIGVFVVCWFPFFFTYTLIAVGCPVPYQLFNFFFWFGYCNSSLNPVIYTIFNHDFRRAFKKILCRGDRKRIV
# [7] = test system: Adrenergic receptor alpha-1 (Rattus norvegicus); experiment: Agonist potency towards alpha-1 adrenergic receptor in the rat isolated anococcygeus with reference to phenylephrine (postjunctional)
# [8] = test system: Adrenergic receptor alpha-1 (Rattus norvegicus); experiment: Antagonist potency towards alpha-1 adrenergic receptor in the rat isolated anococcygeus with reference to pA2 idazoxan (postjunctional)
# [9] = target: T4, Adrenergic receptor alpha-1 (Rattus norvegicus, UniProt P15823+P23944+P43140); experiment: Antagonist potency towards alpha-1 adrenergic receptor in the rat electrically stimulated vas deferens with reference to phenylephrine; format: functional, tissue-based
# T4 sequence (P15823 whole entry): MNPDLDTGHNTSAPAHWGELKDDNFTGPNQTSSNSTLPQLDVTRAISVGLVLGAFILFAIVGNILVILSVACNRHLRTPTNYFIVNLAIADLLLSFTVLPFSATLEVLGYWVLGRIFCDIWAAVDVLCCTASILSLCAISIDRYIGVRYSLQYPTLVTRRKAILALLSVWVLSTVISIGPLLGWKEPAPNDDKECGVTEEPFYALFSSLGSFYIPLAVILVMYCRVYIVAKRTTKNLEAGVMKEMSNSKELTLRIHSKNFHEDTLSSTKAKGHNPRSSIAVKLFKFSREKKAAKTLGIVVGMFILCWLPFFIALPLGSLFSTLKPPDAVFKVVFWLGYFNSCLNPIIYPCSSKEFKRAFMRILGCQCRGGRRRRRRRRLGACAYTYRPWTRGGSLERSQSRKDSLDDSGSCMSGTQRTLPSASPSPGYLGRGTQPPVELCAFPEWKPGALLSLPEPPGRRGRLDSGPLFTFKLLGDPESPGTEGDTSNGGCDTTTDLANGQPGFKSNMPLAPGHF
# T4 sequence (P23944 whole entry): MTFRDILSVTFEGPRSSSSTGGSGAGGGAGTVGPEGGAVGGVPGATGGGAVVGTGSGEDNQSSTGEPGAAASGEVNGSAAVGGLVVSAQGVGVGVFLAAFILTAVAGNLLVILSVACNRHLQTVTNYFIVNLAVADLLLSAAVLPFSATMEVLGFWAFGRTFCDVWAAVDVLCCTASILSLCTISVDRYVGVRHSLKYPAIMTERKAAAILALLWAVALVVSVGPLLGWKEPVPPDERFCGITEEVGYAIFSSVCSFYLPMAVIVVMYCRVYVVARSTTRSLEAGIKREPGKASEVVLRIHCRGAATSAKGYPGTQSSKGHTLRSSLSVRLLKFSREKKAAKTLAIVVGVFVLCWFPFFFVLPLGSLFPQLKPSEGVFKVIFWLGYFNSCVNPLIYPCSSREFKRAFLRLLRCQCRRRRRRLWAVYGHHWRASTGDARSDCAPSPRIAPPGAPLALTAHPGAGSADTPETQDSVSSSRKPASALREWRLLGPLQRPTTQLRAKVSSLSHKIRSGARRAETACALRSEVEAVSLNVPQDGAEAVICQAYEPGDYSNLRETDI
# T4 sequence (P43140 whole entry): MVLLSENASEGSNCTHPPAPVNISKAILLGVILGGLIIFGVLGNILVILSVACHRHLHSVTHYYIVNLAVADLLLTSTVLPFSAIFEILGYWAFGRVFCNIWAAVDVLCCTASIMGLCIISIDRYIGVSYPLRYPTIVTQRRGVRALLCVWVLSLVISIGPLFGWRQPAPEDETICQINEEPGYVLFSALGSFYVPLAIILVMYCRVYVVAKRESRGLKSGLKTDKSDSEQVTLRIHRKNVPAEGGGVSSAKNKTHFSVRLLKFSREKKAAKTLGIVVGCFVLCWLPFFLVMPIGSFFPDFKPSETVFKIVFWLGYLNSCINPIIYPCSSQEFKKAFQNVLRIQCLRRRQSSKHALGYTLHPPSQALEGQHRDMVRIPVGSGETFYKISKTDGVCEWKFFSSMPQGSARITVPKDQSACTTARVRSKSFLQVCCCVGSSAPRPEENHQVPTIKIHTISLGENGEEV
# [10] = target: T2, Adrenergic receptor alpha-1 (Rattus norvegicus); experiment: Antagonist potency towards alpha-1 adrenergic receptor in the rat isolated electrically stimulated vas deferens with reference to pA2 idazoxan (postjunctional); format: functional, tissue-based
# [11] = species: Rattus norvegicus; experiment: Agonist potency of phenylephrine in rat isolated anococcygeus muscle; format: functional, Muscle tissue
Structure (SMILES),Potency [1],Potency [2],Potency [3],Potency [4],Potency [5],pA2 [6],Potency [7],Potency [8],pA2 [9],Potency [10],pD2 [11]
CCN(CC)CC1(OC)COc2ccccc2O1 (configuration not stated),0,0,< 0.012,0.0037,,,,,,,
CCN(CC)CC1COc2ccccc2O1 (configuration not stated),0,0,0.52,0.033,,,,,,,
Clc1ccc(OCC2=NCCN2)cc1Cl,< 0.0008,,,0.018,0.16,,,,,,
COC1(CN2CCCCC2)COc2ccccc2O1 (configuration not stated),0,,,0.00065,,5.19,0,< 0.012,< 4.48,,
c1ccc2c(c1)OCC(C1=NCCN1)O2 (configuration not stated),0,,,1,0,,,,,1,
CNC[C@H](O)c1cccc(O)c1 [PHENYLEPHRINE],,,,,,,,,,,6.54
c1ccc2c(c1)OCC(CN1CCCCC1)O2 (configuration not stated) [PIPEROXAN],0,,,0.29,0,7.54,,,,4.8,
COC1(C2=NCCN2)COc2ccccc2O1 (configuration not stated),0,,,11.3,0,9.92,,,7.43,8.3,
COC(Oc1ccc(Cl)c(Cl)c1)C1=NCCN1 (configuration not stated),0,0,0.063,0.0021,,,,,,,
